For 14 compounds, IC50 and Ki results are on record in ChEMBL document CHEMBL1133100, “Design and synthesis of Cyclopenta[g]quinazoline-based antifolates as inhibitors of thymidylate synthase and potential antitumor agents(,)” (J Med Chem, 2000).

The test system of experiment [1] is L1210. Kind of experiment: Compound was tested for the inhibition of L1210:1565 cell growth in mouse; value given as 3.5,4.1. In kind it is functional, cell-based.
The test system of experiment [2] is L1210. The experiment in a line: Compound was tested for the inhibition of L1210 cell growth in mouse; value given as 1.7,2.0. In kind it is functional, cell-based.
Experiment [3] addresses T1, Thymidylate synthase (Mus musculus, UniProt P07607). Kind of experiment: Compound was tested for the binding affinity against thymidylate synthase from L1210 mouse leukemia cells; value given as 2.4,1.8. It counts as cell-based. As to conditions: read-out: Ki app. Put shortly:
(§1)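 Enzyme source was partially purified thymidylate synthase from L1210 mouse leukemia cells that overproduce TS through TS gene amplification. Apparent Ki was determined alongside the control CB3717 in each experiment. The test Kiapp/CB3717 Kiapp ratio was multiplied by the mean CB3717 Kiapp across experiments to allow comparison between experiments.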

Experiment [4] deals with L1210. Kind of experiment: Compound was tested for the inhibition of L1210 cell growth in mouse. It counts as functional, cell-based.
Experiment [5] concerns L1210. The experiment in a line: Compound was tested for the inhibition of L1210: 1565 cell growth in mouse. It counts as functional, cell-based.
Experiment [6] deals with T1, Thymidylate synthase. The experiment in a line: Binding affinity against thymidylate synthase from L1210 mouse leukemia cells. In kind it is cell-based. The conditions noted are these: read-out: Ki app. Summed up: as §1
Experiment [7] has as its system L1210. Kind of experiment: Compound was tested for the inhibition of L1210: 1565 cell growth in mouse; value given as 3.9, 3.0. In kind it is functional, cell-based.
Experiment [8] has as its system L1210. Kind of experiment: Compound was tested for the inhibition of L1210 cell growth in mouse; value given as 7.2, 7.2. It counts as functional, cell-based.
Experiment [9] deals with T1, Thymidylate synthase. Kind of experiment: Compound was tested for the binding affinity against thymidylate synthase from L1210 mouse leukemia cells; value given as 0.9, 2.0. It counts as cell-based. As to conditions: read-out: Ki app. Summed up:
as §1

The test system of experiment [10] is L1210. The experiment in a line: Compound was tested for the inhibition of L1210 cell growth in mouse; Value was given as 2.3,1.8. It counts as functional, cell-based.
For experiment [11], the system named is L1210. Kind of experiment: Compound was tested for the inhibition of L1210: 1565 cell growth in mouse; value given as 8.2, 7.8. It counts as functional, cell-based.
Experiment [12] has as its system L1210. Kind of experiment: Compound was tested for the inhibition of L1210: 1565 cell growth in mouse; value given as 3.6, 2.7. It counts as functional, cell-based.
Experiment [13] has as its system L1210. The experiment in a line: Compound was tested for the inhibition of L1210: 1565 cell growth in mouse; value given as 1.2, 1.6. In kind it is functional, cell-based.
Experiment [14] relates to L1210. Kind of experiment: Compound was tested for the inhibition of L1210: 1565 cell growth in mouse; Value given as 1.3,0.84. In kind it is functional, cell-based.

Structures are written as SMILES. pIC50, pKi: −log10 of the molar value.

T1 sequence (P07607 whole entry): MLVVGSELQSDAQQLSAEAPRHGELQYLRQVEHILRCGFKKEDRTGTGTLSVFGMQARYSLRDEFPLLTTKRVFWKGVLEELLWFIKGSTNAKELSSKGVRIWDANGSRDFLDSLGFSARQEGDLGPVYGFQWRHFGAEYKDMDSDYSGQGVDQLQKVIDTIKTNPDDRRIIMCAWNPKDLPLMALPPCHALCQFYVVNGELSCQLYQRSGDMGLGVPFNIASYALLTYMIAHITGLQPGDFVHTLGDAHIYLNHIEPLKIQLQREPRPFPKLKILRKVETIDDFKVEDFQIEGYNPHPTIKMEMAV

For `C#CCN(c1ccc(C(=O)N[C@@H](CCc2nnnn2CC(=O)O)C(=O)O)cc1)C1CCc2cc3nc(C)nc(O)c3cc21` (some centres not stated), the negative logarithm of the IC50 (pIC50) in the experiment with L1210 [1] is 5.39; in the experiment with L1210 [2], 5.70. The pKi at Thymidylate synthase [3] is 8.62.
For `C#CCN(c1ccc(C(=O)N[C@@H](CCC(=O)N[C@H](CCC(=O)O)C(=O)O)C(=O)O)cc1)C1CCc2cc3nc(C)nc(O)c3cc21` (some centres not stated), the pIC50 in the experiment with L1210 [4] is 6.52; in the experiment on L1210 [5], 5.66. At Thymidylate synthase [6], the pKi is 9.38.
`C#CCN(c1ccc(C(=O)N[C@@H](CCc2nnnn2CC(=O)N[C@H](C)C(=O)O)C(=O)O)cc1)C1CCc2cc3nc(C)nc(O)c3cc21` (some centres not stated): the negative-log IC50 (pIC50) in the experiment with L1210 [4] was 4.72; in the experiment with L1210 [5], 4.89. Moreover, the negative-log Ki (pKi) at Thymidylate synthase [6] was 8.66.
In the case of `C#CCN(c1ccc(C(=O)N[C@@H](CCC(=O)N[C@@H](CCc2nnnn2CC(=O)O)C(=O)O)C(=O)O)cc1)C1CCc2cc3nc(C)nc(O)c3cc21` (some centres not stated), the negative logarithm of the IC50 (pIC50) in the experiment with L1210 [7] was 5.41; with L1210 [8] it was 5.14. Also, at Thymidylate synthase [6], the negative logarithm of the Ki (pKi) was 9.59.
For `C#CCN(Cc1cc2c(O)nc(C)nc2cc1C)c1ccc(C(=O)N[C@@H](CCC(=O)N[C@H](CCC(=O)O)C(=O)O)C(=O)O)cc1`, the results for the pIC50 with L1210 [4] and in the experiment on L1210 [5] were 6.66 and 4.85, respectively. On Thymidylate synthase [6], the pKi was 8.70.
Turning to `C#CCN(c1ccc(C(=O)N[C@@H](CCc2nnnn2CCCC(=O)O)C(=O)O)cc1)C1CCc2cc3nc(C)nc(O)c3cc21` (some centres not stated), the negative-log IC50 (pIC50) with L1210 [4] is 5.57; in the experiment with L1210 [5], 5.64. Besides, the negative-log Ki (pKi) on Thymidylate synthase [9] was 8.70.
Consider `C#CCN(c1ccc(C(=O)N[C@@H](CCC(=O)N(C)[C@H](CCC(=O)O)C(=O)O)C(=O)O)cc1)C1CCc2cc3nc(C)nc(O)c3cc21` (some centres not stated), for which the pIC50 with L1210 [5] was 5.36; in the experiment on L1210 [10], 5.64. For the same compound, the pKi at Thymidylate synthase [6] was 9.11.
For the compound `C#CCN(c1ccc(C(=O)N[C@@H](CCCS(=O)(=O)c2nnc[nH]2)C(=O)O)cc1)C1CCc2cc3nc(C)[nH]c(=O)c3cc21` (some centres not stated), the negative logarithm of the IC50 (pIC50) in the experiment on L1210 [4] is 6.31; in the experiment on L1210 [5], 6.17. The negative logarithm of the Ki (pKi) at Thymidylate synthase [6] is 9.11.
Regarding `C#CCN(c1ccc(C(=O)N[C@@H](CCC(=O)N[C@H](C)C(=O)NS(=O)(=O)c2ccccc2)C(=O)O)cc1)C1CCc2cc3nc(C)nc(O)c3cc21` (some centres not stated), the pIC50 is 5.72 in the experiment on L1210 [4] and 5.09 in the experiment on L1210 [11]. For the same compound, on Thymidylate synthase [6], the pKi is 8.62.
In the case of `C#CCN(c1ccc(C(=O)N[C@@H](CCC(=O)N[C@H](CCC)c2nnn[nH]2)C(=O)O)cc1)C1CCc2cc3nc(C)[nH]c(=O)c3cc21` (some centres not stated), the negative logarithm of the IC50 (pIC50) with L1210 [4] was 6.36; with L1210 [12], 5.44. Besides, at Thymidylate synthase [6], the pKi is 8.59.
As to `C#CCN(c1ccc(C(=O)N[C@@H](CCC(=O)N[C@H](C)C(=O)O)C(=O)O)cc1)C1CCc2cc3nc(C)nc(O)c3cc21` (some centres not stated), the pIC50 with L1210 [4] is 6.38; with L1210 [5] it was 5.85. At Thymidylate synthase [6], the negative-log Ki (pKi) was 8.96.
Consider `C#CCN(c1ccc(C(=O)N[C@@H](CCC(=O)N[C@H](C)c2nnn[nH]2)C(=O)O)cc1)C1CCc2cc3nc(C)[nH]c(=O)c3cc21` (some centres not stated), for which the negative-log IC50 (pIC50) is 6.19 in the experiment on L1210 [4] and 5.80 in the experiment on L1210 [13]. In addition, the pKi on Thymidylate synthase [6] was 8.66.
Take `C#CCN(c1ccc(C(=O)N[C@@H](CCc2nnn(CC(=O)O)n2)C(=O)O)cc1)C1CCc2cc3nc(C)nc(O)c3cc21` (some centres not stated): the results for the negative-log IC50 (pIC50) with L1210 [4] and with L1210 [14] were 6.74 and 5.89, respectively. Further, the negative logarithm of the Ki (pKi) at Thymidylate synthase [6] is 8.77.
Turning to `C#CCN(c1ccc(C(=O)N[C@@H](CCC(=O)N[C@H](CCC(=O)O)c2nnn[nH]2)C(=O)O)cc1)C1CCc2cc3nc(C)[nH]c(=O)c3cc21` (some centres not stated), the figures for the negative logarithm of the IC50 (pIC50) in the experiment on L1210 [4] and in the experiment on L1210 [5] were 5.82 and 5.89, respectively. Besides, the pKi at Thymidylate synthase [6] is 9.70.
